# Shown are actives, neighbours in structure and some others; about 4.1% of the full set was active somewhere.
# MrgX1 ag – human MrgX1 receptor agonism, primary screen | Q96LB2 | MrgX1-HEK293 cells, Fluo-4 calcium fluorescence, agonist mode; stronger effect = higher value | B-score at 10 µM | 310,000 tested, 0.44% active | AID 588627;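 active means calcium response B-score plate-corrected fluorescence ratio at least 3 library SD, with starting fluorescence B-score inside 5 SD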
#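 times = overnight plating, then 30 min 37 °C plus 30 min room-temperature dye loading | assay system = stable human MrgX1 HEK293 cell line | input = fifteen thousand cells per well | signal = kinetic calcium dye fluorescence, Fluo-4 NW | dosing = compound delivered in addition one of three | read-out = B-scored fluorescence response ratio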
# RGS4 inh – human RGS4 inhibition; HEK293 M3R/RGS4 inducible, Fluo-4 calcium flux; stronger effect = higher value; triggered by carbachol at its EC20; B-score at 10 µM; 310,000 tested, 0.45% active; AID 463165;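 active means B-score, a plate-corrected calcium signal, over three deviations above library mean, with baseline fluorescence within five deviations of library mean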;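 further: RGS4 expression induced by doxycycline in cells with stable M3 receptor; B-score is computed from the integrated fluorescence ratio over baseline after carbachol; higher B-score means a larger calcium signal and so more RGS4 inhibition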
# Target sequence (P49798 whole entry, looked up): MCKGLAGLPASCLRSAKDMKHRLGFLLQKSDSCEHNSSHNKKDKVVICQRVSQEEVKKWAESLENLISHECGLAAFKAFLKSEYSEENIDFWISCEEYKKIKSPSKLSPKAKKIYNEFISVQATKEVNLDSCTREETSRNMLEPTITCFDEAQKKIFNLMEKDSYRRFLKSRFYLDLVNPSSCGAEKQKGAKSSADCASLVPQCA
# Kir21 block – inhibitors of mouse Kir2.1 inward-rectifier potassium channel; P35561; HEK293-Kir2.1, FluxOR thallium flux fluorescence; stronger effect = lower value; B-score at 10 µM; 310,000 tested, 0.85% active;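 active means fluorescence ratio B-score at or below minus 3 SD of library scores, with starting-brightness B-score within 2 SD, cut at about -4.2 in these data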;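 further: channel flux triggered by added potassium and thallium sulfate stimulus; B-score of peak minus minimum fluorescence over baseline after thallium stimulus; more negative B-score means stronger Kir2.1 block with less thallium influx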
# Target sequence (P35561 whole entry, looked up): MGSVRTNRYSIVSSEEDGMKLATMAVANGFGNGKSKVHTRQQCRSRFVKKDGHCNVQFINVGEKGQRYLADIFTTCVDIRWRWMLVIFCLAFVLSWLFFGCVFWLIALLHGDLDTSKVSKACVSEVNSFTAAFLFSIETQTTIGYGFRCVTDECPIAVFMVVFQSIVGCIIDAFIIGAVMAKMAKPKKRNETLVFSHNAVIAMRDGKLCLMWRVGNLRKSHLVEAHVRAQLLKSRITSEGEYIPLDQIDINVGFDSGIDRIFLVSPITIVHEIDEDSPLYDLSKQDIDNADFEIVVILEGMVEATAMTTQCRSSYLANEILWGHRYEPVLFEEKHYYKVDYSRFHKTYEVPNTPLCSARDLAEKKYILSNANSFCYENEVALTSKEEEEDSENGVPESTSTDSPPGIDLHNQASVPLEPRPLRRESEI
# RGS4 act – RGS4 potentiation or activation | HEK293 M3R/inducible RGS4, carbachol calcium flux Fluo4; stronger effect = lower value | B-score at 10 µM | AID 463111 | 310,000 tested, 0.92% active;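 active means B-score of the integrated calcium signal more than 4 SD below the library mean, with starting fluorescence not abnormally high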;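 further: negative B-score means reduced calcium response which marks RGS4 activation or potentiation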
#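 System: HEK293 FlpIn-TREx cells, stable M3R, doxycycline-inducible RGS4. Timing: overnight RGS4 induction, 30 min dye load 37 °C, 20 min compound RT. Also added: carbachol, ECmax concentration. Measured by: Fluo4 fluorescence kinetic imaging of calcium. Evaluation: integrated calcium ratio converted to B score.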
# MrgX1 antag – blocks BAM8-22 activation of human MrgX1 receptor. AID 588676. 310,000 tested, 1.3% active. Q96LB2. B-score at 10 µM. MRGX1-HEK293 calcium flux, Fluo-4, BAM8-22 antagonism; stronger effect = lower value;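 active means calcium-response B-score plate-corrected more than 3 library SD below zero, starting fluorescence within 5 deviations, no agonist response on first addition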;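 further: peak minus trough fluorescence over baseline after final BAM8-22 challenge near maximal dose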
# MrgX1 PAM – human MrgX1 positive allosteric modulation, primary screen; Q96LB2; B-score at 10 µM; MrgX1-HEK293, Fluo-4 calcium flux, FDSS; stronger effect = higher value; 310,000 tested, 0.63% active;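 active means plate-corrected calcium response at least 3 library SD above typical, normal starting fluorescence, not activating the receptor alone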;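 further: compound read alongside a low EC10 to EC30 dose of BAM8-22 agonist; peak minus trough fluorescence over baseline measured at the second addition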
# MrgX1 antag conf – human MrgX1 receptor antagonism, re-confirmation screen. MrgX1-HEK293, BAM8-22 calcium flux, Fluo-4; stronger effect = lower value. 2,300 tested, 19% active. remaining BAM8-22 calcium response % of control (stronger effect = lower value), % at 10 µM. shares compounds with MrgX1 antag;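 active means remaining agonist calcium response no higher than 100% minus 3 SD of agonist-only control wells, with starting fluorescence near control levels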;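 further: agonist BAM8-22 given at a near maximal EC90 to ECmax level; peak minus minimum fluorescence divided by baseline after agonist addition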
# HEK293 Ca flux – activity in parental HEK293 cells lacking MrgX1 | 4,000 tested, 2% active | Fluo-4 calcium fluorescence, FDSS | shares compounds with MrgX1 antag | fluorescence ratio F(max-min)/F0 at 10 µM;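 active means duplicate-averaged calcium fluorescence ratio at least three times the standard deviation of buffer wells, a nonspecific response in parental cells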
# HEK293 Ca counter – MrgX1 allosteric activator counter-screen hit in parental HEK293 cells. fluorescence ratio F(max-min)/F0 at 10 µM. 4,000 tested, 0.4% active. parental HEK293 calcium flux, Fluo-4 fluorescence ratio; stronger effect = higher value. shares compounds with MrgX1 antag;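 active means calcium fluorescence ratio, averaged over duplicates, at least 3 SD of the buffer-well ratio, meaning a nonspecific response in receptor-free cells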;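 further: untransfected parental HEK293 lacking MrgX1 used as counterscreen for MrgX1 allosteric activators; fluorescence change taken during the second addition on a kinetic imager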
# HEK293 Ca cntr2 – activity in parental HEK293 cells lacking MrgX1 receptor | fluorescence ratio F(max-min)/F0 at 10 µM | 4,000 tested, 8.7% active | Fluo-4 calcium fluorescence (FDSS); stronger effect = higher value | shares compounds with MrgX1 antag;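 active means calcium fluorescence ratio at least three times the spread of buffer wells, meaning a non-specific response in parental cells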
# Numbers without * were called inactive; i = inactive; / = no result shown.
SMILES,MrgX1 ag,RGS4 inh,Kir21 block,RGS4 act,MrgX1 antag,MrgX1 PAM,MrgX1 antag conf,HEK293 Ca flux,HEK293 Ca counter,HEK293 Ca cntr2
Cc1onc(-c2c(F)cccc2Cl)c1C(=O)NCCc1ccncc1,i,i,1.59,i,i,i,/,/,/,/
CC(C)OCCCNC(=O)c1cc2c(=O)n(C)c3ccccc3c2n1C,i,i,-0.56,i,i,i,/,/,/,/
Cc1ccc(C(=O)Nc2cccnc2)cc1NC(=O)c1ccco1,i,i,0.34,i,i,i,/,/,/,/
COc1ccc(CNCCC(c2ccc(OC(C)C)cc2)C(C)C)cc1OC (centres undefined),i,i,-3.04,i,i,i,/,/,/,/
O=C(COc1cccc(NC(=O)c2cccs2)c1)c1ccc(F)cc1,i,i,0.04,i,-4.94*,i,i,i,i,i
O=C(c1cc(COc2ccc(F)cc2Cl)on1)N1CC[C@@H]2CCCC[C@H]2C1,i,i,1.78,i,i,i,/,/,/,/
O=C(O)c1ccc(NC(=S)NC(=O)c2ccc(-c3ccccc3)cc2)cc1,i,i,0.64,i,-5.2*,i,82.3%*,i,i,i
CC(C)OCCCNC(=O)c1cccc(NC(=O)c2ccccc2)c1,i,i,1.56,i,i,i,/,/,/,/
CCCOC(=O)c1cc(=O)[nH]c2ccccc12,i,i,0.03,i,-4.74*,i,i,i,i,i
Cc1cccc(NC(=O)c2ccc3c(c2)OCCO3)c1,/,i,3.24,i,/,/,/,/,/,/
O=C(CCN1CCC(c2ccccc2)C1)c1ccccc1 (centres undefined),i,i,-0.59,i,-5.19*,i,i,i,i,i
O=C(NC1CCCCCCC1)c1ccc(Br)o1,i,i,0.16,i,-4.68*,i,i,i,i,i
Nc1nonc1-n1nnc(C(=O)N/N=C/c2cccnc2)c1CSC1=NCCS1,i,i,0.09,i,i,i,/,/,/,/
O=C(O)CSc1c2ccccc2cc2ccccc12,i,i,0.48,i,i,i,/,/,/,/
CC(C)CN(CC(C)C)c1nnc(N)s1,i,i,-0.69,i,i,i,/,/,/,/
CC(/C=N/NC(=O)Cc1cccs1)=C\c1ccccc1,i,i,-0.36,i,i,i,/,/,/,/
COc1cccc(NS(=O)(=O)c2c(C)cc(C)cc2C)c1,i,i,-1.9,i,-5.16*,i,i,i,i,i
CCOc1ccc(-n2ccnc(SCC(=O)NC3CCCC3)c2=O)cc1,i,i,0.96,i,i,i,/,/,/,/
N#Cc1cc(NC2CCCC2)c([N+](=O)[O-])cc1C#N,i,i,-0.52,i,-12.1*,i,i,i,i,i
CCOCCCNC(=O)C1c2ccccc2Oc2ccccc21,i,i,-0.35,i,i,i,/,/,/,/
O=S1(=O)CC(O)C(Nc2ccccc2Cl)C1 (centres undefined),i,i,-0.1,i,-7.92*,i,i,i,i,i
COc1cccc(C(=O)c2c[nH]c(C(=O)NCc3cccs3)c2)c1,i,i,0.53,i,-7.82*,i,i,i,i,i
O=C(Oc1ccc(-c2nnco2)cc1)N1CCOCC1,i,i,-0.08,i,-5.04*,i,i,i,i,i
Cc1sc2nc(SCC(=O)N3CCOCC3)[nH]c(=O)c2c1-c1ccccc1,i,i,1.24,i,-5.07*,i,i,i,i,i
COc1ccccc1N1CCN(c2cc(N3CCCC3)nc(C)n2)CC1,i,i,0.71,i,i,i,/,/,/,/
SMILES,MrgX1 ag,RGS4 inh,Kir21 block,RGS4 act,MrgX1 antag,MrgX1 PAM,MrgX1 antag conf,HEK293 Ca flux,HEK293 Ca counter,HEK293 Ca cntr2
COc1ccccc1Nc1ncccc1C(=O)O,i,i,0.14,i,-8.53*,i,77.1%*,i,i,i
O=C(CN1C(=O)C2C3c4ccccc4C(c4ccccc43)C2C1=O)N1CCOCC1 (centres undefined),i,i,-0.16,i,-5.18*,i,i,i,i,i
CCOc1ccc2ccccc2c1CNCCc1ccc(S(N)(=O)=O)cc1,i,i,-4.36*,i,-4.78*,i,54.5%*,i,i,i
COc1ccc(-c2cnnc(N/N=C/c3ccc(O)cc3)n2)cc1,i,i,0.26,i,i,i,/,/,/,/
Cc1ccccc1NC(=O)C(C)OC(=O)c1ccccc1C(=O)N(C)c1ccccc1 (centres undefined),i,i,0.07,i,-5.74*,i,i,i,i,i
COC(=O)C1=C(C)OC(N)=C(C#N)C1c1cc2cccc(C)c2nc1Cl (centres undefined),i,i,-1.66,i,i,i,/,/,/,/
CCS(=O)(=O)Nc1cccc(C(=O)CC2(O)C(=O)Nc3ccccc32)c1 (centres undefined),i,i,0.41,i,i,i,/,/,/,/
COc1ccccc1Nc1nn2c(=O)c3ccc(C(=O)N4CCCCC4)cc3nc2s1,i,i,-1.54,i,i,i,/,/,/,/
CCn1c(/C=C/c2c(C)[nH]c3ccccc23)nc2ccccc2c1=O,i,i,0.1,i,-5.28*,i,i,i,i,i
CS(=O)(=O)c1ccc(CNC(=O)C2(C(F)(F)F)C/C(=C/CCO)CCCO2)cc1 (centres undefined),i,i,-0.5,i,-4.77*,i,i,i,i,i
